In the array DNA melting data of Ke et al. (doi:10.1101/2024.01.08.574731) one finds Tm and folding enthalpy data, which are given here for 36 sequences.

The nature of data set [1]: melting temperature; fluorescence melt of hairpins on a sequencing array, two-state fit, raised by 9.35 °C to match UV melts. The conditions noted are these: sodium 0.088 M. The gist of the method:
(§1)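 Bootstrapped two-state fits yielded melting temperature and folding enthalpy for library hairpins. Cy3 fluorescence, with annealed Cy3 and quencher oligos, was imaged on a sequenced MiSeq flow cell in 50 mM Na-HEPES pH 8.0, 25 mM NaCl in 2.5 °C steps up to 60 °C, and normalised to pre-quench Cy3 and to control constructs. Four replicates were combined by inverse variance, and fitted temperatures were raised by 9.35 °C to match UV melts.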

Data set [2] in a line: folding enthalpy; higher = less favourable; fluorescence melt of hairpins on a sequencing array, two-state fit. As to conditions: sodium 0.088 M. Put shortly:
as §1

Consider GTGATGCGAAAGCACAC (((.(((....)))))), for which the Tm in data set [1] came to 53.5 °C. Also, the folding enthalpy in data set [2] was -25.8 kcal/mol.
In the same order, the values of GTGATGGGAAACCATTGC (..((((....))))..) are 33.7 °C and -23.6 kcal/mol.
In the same order, the values of GTGATTGGAAACAACCAC (((.(((....))).))) are 37.5 °C and -31.3 kcal/mol.
In the same order, the values of GTGATTGGAAACAATCAC (((((((....))))))) are 58.3 °C and -46.9 kcal/mol.
As to GTGATTGGAAACAATCGC (.(((((....))))).), the Tm in data set [1] amounted to 49.1 °C. In addition, in data set [2], the folding enthalpy was -40.7 kcal/mol.
As to GTGATTGGAAACAATTGC (..((((....))))..), the Tm in data set [1] was determined as 31.3 °C. Besides, the folding enthalpy in data set [2] is -20.4 kcal/mol.
For the sequence GTGATTGGAAACGATCAC (((((.(....).))))), the Tm in data set [1] was determined as 47.9 °C. Also, the folding enthalpy in data set [2] was -44.9 kcal/mol.
In the same order, the values of GTGATTTCGAAAGAACAC (((..(((....)))))) are 31.3 °C and -22.9 kcal/mol.
With GTGCACGAAAGTGATCAC ((((((....)))..))), the Tm in data set [1] came out at 37.4 °C. For the same sequence, in data set [2], the folding enthalpy is -12.7 kcal/mol.
The corresponding values for GTGCACGAAAGTGTACAC ((((((....)))..))) are 51.8 °C and -17.1 kcal/mol.
For the sequence GTGCACGGAAACACGCAC ((((..(....)..)))), the Tm in data set [1] was 41.1 °C. Also, the folding enthalpy in data set [2] was -29.2 kcal/mol.
In the same order, the values of GTGCACGGAAACGCGCAC ((((.((....)).)))) are 57.7 °C and -49 kcal/mol.
The corresponding values for GTGCACGGAAACGTACAC (((.(((....))).))) are 48.5 °C and -31.8 kcal/mol.
As for GTGCAGACGAAAGTCCAC (((..(((....)))))), the Tm in data set [1] worked out at 37.9 °C. Further, the folding enthalpy in data set [2] is -16.9 kcal/mol.
As for GTGCAGCGAAAGCTCCAC (((.(((....))).))), in data set [1], the Tm was determined as 44.7 °C. Also, the folding enthalpy in data set [2] was -21.8 kcal/mol.
As for GTGCAGGGAAACCTACAC (((.(((....))).))), the Tm in data set [1] is 41.5 °C. The folding enthalpy in data set [2] was -31.9 kcal/mol.
The corresponding values for GTGCATACGAAAGTACAC (((..(((....)))))) are 29.3 °C and -8.91 kcal/mol.
In the same order, the values of GTGCATCGAAAGATCCAC (((.(((....))).))) are 38.1 °C and -28.2 kcal/mol.
The corresponding values for GTGCATGGAAACACGCAC ((((.((....)).)))) are 47.7 °C and -34.6 kcal/mol.
Consider GTGCATGGAAACATGCAC (((((((....))))))), for which the Tm in data set [1] was 68.6 °C. Moreover, the folding enthalpy in data set [2] was -33.8 kcal/mol.
Turning to GTGCATGGAAACATGTGC (..((((....))))..), the Tm in data set [1] is 43 °C. In addition, the folding enthalpy in data set [2] was -25 kcal/mol.
As for GTGCCACGAAAGTGACAC (((.(((....))).))), in data set [1], the Tm was 56.5 °C. Besides, in data set [2], the folding enthalpy was -40.9 kcal/mol.
The corresponding values for GTGCCAGCGAAAGCTCAC (((..(((....)))))) are 52.6 °C and -6.66 kcal/mol.
Turning to GTGCCAGGAAACCAGCAC ((((..(....)..)))), in data set [1], the Tm stood at 41.5 °C. Moreover, the folding enthalpy in data set [2] is -28.8 kcal/mol.
The corresponding values for GTGCCAGGAAACTGGTGC (..((((....))))..) are 48 °C and -26.2 kcal/mol.
The corresponding values for GTGCCCCGAAAGGGCCAC (((.(((....))).))) are 51.3 °C and -13.4 kcal/mol.
In the same order, the values of GTGCCCGAAAGGGACAC ((((((....))).))) are 58.7 °C and -25.5 kcal/mol.
As to GTGCCCGAAAGGGCCAC ((((((....))).))), in data set [1], the Tm was 57.2 °C. Moreover, in data set [2], the folding enthalpy is -7.47 kcal/mol.
For the sequence GTGCCCGAAAGGGTACAC ((((((....)))..))), in data set [1], the Tm was 61.6 °C. Also, the folding enthalpy in data set [2] was -13.9 kcal/mol.
For GTGCCGCGAAAGCGCCAC (((.(((....))).))), in data set [1], the Tm was 53.8 °C. Besides, the folding enthalpy in data set [2] is -18.2 kcal/mol.
Consider GTGCCGGGAAACCAGCAC ((((.((....)).)))), for which, in data set [1], the Tm came out at 50.1 °C. For the same sequence, in data set [2], the folding enthalpy is -33.9 kcal/mol.
The corresponding values for GTGCCGGGAAACCGACAC (((.(((....))).))) are 52.9 °C and -33.5 kcal/mol.
The corresponding values for GTGCCGGGAAACTGGCAC (((((.(....).))))) are 66 °C and -37 kcal/mol.
Consider GTGCCTACGAAAGTACAC (((..(((....)))))), for which the Tm in data set [1] was found to be 37.8 °C. Further, in data set [2], the folding enthalpy is -4.56 kcal/mol.
For GTGCCTCCGAAAGGACAC (((..(((....)))))), in data set [1], the Tm was 52.4 °C. Besides, the folding enthalpy in data set [2] was -8.63 kcal/mol.
Consider GTGCCTCGAAAGAGTCAC (((.(((....))).))), for which the Tm in data set [1] turned out to be 50.4 °C. Further, the folding enthalpy in data set [2] is -29.5 kcal/mol.
